Assay results as given in ChEMBL document CHEMBL2331226, “Antiproliferative and antiplasmodial dimeric phloroglucinols from Mallotus oppositifolius from the Madagascar Dry Forest (1)” (J Nat Prod, 2013).
Activity calls are given as the source filed them. No cut-off for these calls is given here.

Columns and labels:
[1] = system: Plasmodium falciparum; assay: Cytocidal antimalarial activity against drug-sensitive Plasmodium falciparum HB3 intraerythrocytic stage; type: functional; conditions: read-out: LD50 (the source's name)
Outline: (§1)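 Killing of intraerythrocytic stages measured by a rapid cytocidal assay, per an earlier report. LD50 values are the mean of three replicate determinations ± S.E.M.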

[2] = system: A2780; assay: Cytotoxicity against human A2780 cells; type: functional, cell-based
[3] = system: Plasmodium falciparum; assay: Antimalarial activity against chloroquine-sensitive Plasmodium falciparum NF54 asexual stage after 72 hrs by alamar blue assay; type: functional, organism-based; conditions: NF54, 72 h
[4] = system: Plasmodium falciparum; assay: Cytocidal antimalarial activity against chloroquine/mefloquine-resistant Plasmodium falciparum Dd2 intraerythrocytic stage; type: functional; conditions: read-out: LD50 (the source's name); outline: as §1
[5] = system: Plasmodium falciparum; assay: Gametocytocidal antimalarial activity against chloroquine-sensitive Plasmodium falciparum NF54 late gametocyte stage after 72 hrs by alamar blue assay; type: functional, organism-based; conditions: NF54, 72 h
Outline: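 Stage V gametocytes came from NF54 cultures kept at 37 °C in 5% O2, 5% CO2 and […]. Asexual stages were cleared with 5% sorbitol for four days from day 9, and gametocytes were purified on day 13 over NycoPrep 1.077. 30,000–50,000 gametocytes per well were incubated with drug for 72 h in low O2. AlamarBlue was then added for 24 h (ex 540/em 585 nm). IC50 from dose-response fit; two independent determinations in duplicate, ± S.E.M.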

[6] = system: Plasmodium falciparum; assay: Antimalarial activity against chloroquine/mefloquine-resistant Plasmodium falciparum Dd2 intraerythrocytic stage after 72 hrs by SYBR green I dye based assay; type: functional, organism-based; conditions: for IC50: Plasmodium falciparum, Dd2, 72 h
[7] = system: Plasmodium falciparum; assay: Antimalarial activity against chloroquine-sensitive Plasmodium falciparum NF54 early gametocyte stage assessed as reduction in occurrence of gametocyte stages after 13 days at 0.14 uM by microscopy; type: functional, organism-based
Outline: (§2)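 NF54 cultures at 0.75% parasitemia and 1% hematocrit were grown 13 days with or without drug in 24-well plates, humidified, at 37 °C under low oxygen. Plain or drug-supplemented medium was replaced on days 4, 6, 8 and 9-12. On day 13, asexual and sexual parasitaemia were counted on Giemsa-stained smears. Controls were untreated and 0.5% DMSO vehicle. Two independent experiments.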

[8] = system: Plasmodium falciparum; assay: Antimalarial activity against chloroquine-sensitive Plasmodium falciparum NF54 early gametocyte stage assessed as reduction in occurrence of asexual intraerythrocytic stages after 13 days at 0.14 uM by microscopy; type: functional, organism-based; outline: as §2
[9] = system: Plasmodium falciparum; assay: Antimalarial activity against chloroquine-sensitive Plasmodium falciparum NF54 early gametocyte stage assessed as reduction in occurrence of gametocyte stages after 13 days at 0.76 uM by microscopy; type: functional; parameters: scale not given: the % may be the effect or the level left; outline: as §2
[10] = system: Plasmodium falciparum; assay: Antimalarial activity against chloroquine-sensitive Plasmodium falciparum NF54 early gametocyte stage assessed as reduction in occurrence of asexual intraerythrocytic stages after 13 days at 0.76 uM by microscopy; type: functional, organism-based; outline: as §2

SMILES | LC50 [1] | IC50 [2] | IC50 [3] | LC50 [4] | IC50 [5] | IC100 [6] | IC50 [6] | Activity [7] | Activity [8] | Activity [9] | Activity [10]
COc1c(CC=C(C)C)c(O)c(C(C)=O)c(O)c1Cc1c(O)c(C(C)=O)c(O)c(CC=C(C)C)c1OC [MALLOTOJAPONIN C] | 810 nM | 1300 nM | 70 nM | 800 nM | 3600 nM | 39 µM | 140 nM | Active | Active | – | –
COc1c(C)c(O)c(C(C)=O)c(O)c1Cc1c(O)c(C(C)=O)c(O)c(CC=C(C)C)c1OC [MALLOTOJAPONIN B] | 14600 nM | 1100 nM | – | 6700 nM | – | 44 µM | 750 nM | – | – | 80% | Active
C[C@H]1[C@H](OC(=O)CCC(=O)O)O[C@@H]2O[C@@]3(C)CC[C@H]4[C@H](C)CC[C@@H]1[C@@]24OO3 [ARTESUNATE] | – | – | – | – | 2300 nM | – | – | – | – | – | –
